What was measured:
Nluc-A1 receptor [1] = target: T1, Nluc-A1 receptor (Homo sapiens, UniProt P30542); assay: NanoBRET saturation binding, HEK293 cells stably expressing Nluc-A1; settings: Nluc-A1, concentrations up to 500 nM, non-specific 1 μM DPCPX
T1 sequence (P30542 2-326 limits assumed): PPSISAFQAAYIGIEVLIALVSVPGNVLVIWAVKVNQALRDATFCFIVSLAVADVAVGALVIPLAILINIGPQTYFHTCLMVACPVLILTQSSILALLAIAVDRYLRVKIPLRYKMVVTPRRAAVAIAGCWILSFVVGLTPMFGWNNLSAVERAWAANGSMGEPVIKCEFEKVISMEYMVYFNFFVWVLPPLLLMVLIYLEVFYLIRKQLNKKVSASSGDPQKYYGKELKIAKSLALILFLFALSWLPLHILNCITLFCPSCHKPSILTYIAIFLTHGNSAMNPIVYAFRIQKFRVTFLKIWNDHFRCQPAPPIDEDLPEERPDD

Nluc-A1 receptor [2] = target: T1, Nluc-A1 receptor; assay: NanoBRET association kinetics of CA200645 binding; settings: read-out: KD from kinetics (koff/kon); Nluc-A1, room temperature, 60 min, n=3
In short: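 Stable single-cell-cloned HEK293 Nluc-A1 cells were seeded 24 h ahead. Medium was replaced with HBSS containing 10 uM furimazine and equilibrated 15 min in the reader. The fluorescent ligand was then added at several concentrations, and each well was read once per min for 60 min.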

Kd (Nluc-A1 receptor [2]) [nM]	Compound	saturable specific BRET signal (Nluc-A1 receptor [1])
	COc1ccc(-n2nc3c(NC(=O)CCC(=O)NCCOCCOCCNC(=O)CCCCCNC(=O)COc4ccc(/C=C/C5=[N+]6C(=Cc7ccc(-c8cccs8)n7[B-]6(F)F)C=C5)cc4)nc4ccccc4n3c2=O)cc1 [AV039]	did not detect a saturable specific BRET signal
20.4 ± 6.9	CA200645	
